Source: BindingDB's records for doi:10.1021/jm501455s (Istituto Italiano Di Tecnologia, 2014)

Biological target: T1, N-acylethanolamine-hydrolyzing acid amidase (Rattus norvegicus, UniProt Q5KTC7)
T1 sequence (Q5KTC7 whole entry): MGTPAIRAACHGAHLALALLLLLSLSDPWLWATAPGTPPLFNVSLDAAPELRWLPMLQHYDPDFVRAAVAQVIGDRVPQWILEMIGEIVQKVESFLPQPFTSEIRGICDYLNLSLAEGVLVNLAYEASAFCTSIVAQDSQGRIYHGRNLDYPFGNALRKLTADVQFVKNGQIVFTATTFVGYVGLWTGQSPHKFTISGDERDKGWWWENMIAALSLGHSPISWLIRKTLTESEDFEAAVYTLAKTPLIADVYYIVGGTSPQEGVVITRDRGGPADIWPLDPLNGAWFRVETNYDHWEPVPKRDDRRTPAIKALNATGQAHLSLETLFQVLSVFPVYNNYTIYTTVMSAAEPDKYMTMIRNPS
Assay: Inhibition of NAAA in Sprague-Dawley rat lung assessed as inhibition of hydrolysis of 10-cis-heptadecenoylethanolamide by UPLC/MS method
In short: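 Native NAAA enzyme prepared from rat lungs, not a recombinant construct. The substrate, 10-cis-heptadecenoylethanolamide, is an unnatural fatty acid ethanolamide. Inhibition of its hydrolysis was measured, and the median inhibitory concentration (IC50) was reported.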

Row | IC50 [nM] | Structure (SMILES)
1 | 24 | Cc1ccc(-c2ccc(COC(=O)N[C@H]3C(=O)O[C@H]3C)cc2)cc1
2 | 15 | C[C@@H]1OC(=O)[C@@H]1NC(=O)OCC#Cc1ccccc1
3 | 28 | C[C@@H]1OC(=O)[C@@H]1NC(=O)OCc1ccc(-c2ccc(C(F)(F)F)cc2)cc1 [US9353075, 44]
